From ChEMBL document CHEMBL4229353, “Synthesis and antiviral evaluation of cyclopentyl nucleoside phosphonates” (Eur J Med Chem, 2018)

System: not listed separately
Test: Cytotoxicity against HEL cells assessed as alteration in cell morphology after 3 days by microscopic analysis
Assay type: cell-based
Conditions: human
Outline: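 Uninfected HEL cell cultures were exposed to graded compound concentrations. MCC is the lowest concentration producing a microscopically detectable alteration of cell morphology.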

Row | Compound | MCC at 72 h
1 | Nc1nc2c(ncn2[C@@H]2C[C@H](OCP(=O)(O)O)[C@@H](O)C2)c(=O)[nH]1 | > 289 µM
2 | CC(C)OC(=O)[C@H](C)NP(=O)(CO[C@H]1C[C@@H](n2cnc3c(=O)[nH]c(N)nc32)C[C@@H]1O)N[C@@H](C)C(=O)OC(C)C | > 175 µM
3 | Nc1nc2c(ncn2[C@@H]2C[C@H](OCP(=O)(O)O)C[C@H]2O)c(=O)[nH]1 | > 289 µM
4 | Nc1nc2c(ncn2COCCO)c(=O)[nH]1 [ACYCLOVIR] | > 444 µM
5 | O=c1[nH]c(=O)n([C@H]2C[C@H](O)[C@@H](CO)O2)cc1/C=C/Br [BRIVUDINE] | > 300 µM
6 | CC(C)OC(=O)[C@H](C)NP(=O)(CO[C@@H]1C[C@@H](O)[C@H](n2cnc3c(=O)[nH]c(N)nc32)C1)N[C@@H](C)C(=O)OC(C)C | > 175 µM
7 | Cc1cn([C@@H]2C[C@H](OCP(=O)(O)O)[C@@H](O)C2)c(=O)[nH]c1=O | > 247 µM
8 | Nc1ncnc2c1ncn2[C@@H]1C[C@H](OCP(=O)(O)O)C[C@H]1O | > 303 µM
9 | Nc1ncnc2c1ncn2[C@@H]1C[C@H](OCP(=O)(O)O)[C@@H](O)C1 | > 303 µM
10 | Nc1ccn(C[C@@H](CO)OCP(=O)(O)O)c(=O)n1 [CIDOFOVIR] | > 358 µM
11 | Nc1nc2c(ncn2COC(CO)CO)c(=O)[nH]1 [GANCICLOVIR] | > 391 µM
12 | Nc1ccn([C@@H]2C[C@H](OCP(=O)(O)O)C[C@H]2O)c(=O)n1 | > 327 µM
13 | Nc1ccn([C@@H]2C[C@H](OCP(=O)(O)O)[C@@H](O)C2)c(=O)n1 | > 327 µM
14 | Cc1cn([C@@H]2C[C@H](OCP(=O)(O)O)C[C@H]2O)c(=O)[nH]c1=O | > 247 µM

System: Human alphaherpesvirus 2
Test: Antiviral activity against Herpes simplex virus 2 G infected in HEL cells assessed as […] measured after 2 to 3 days post infection
Assay type: functional, organism-based
Conditions: Human alphaherpesvirus 2, strain G
Outline: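 Confluent HEL fibroblast monolayers were infected with 100 CCID50 of virus, and the inoculum was removed after 2 h adsorption. Cells were then cultured with serial compound concentrations. Virus-induced cytopathicity was scored at 2-3 days (HSV) or 6-7 days (HCMV) post-infection.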

Row | Compound | EC50
15 | Nc1nc2c(ncn2[C@@H]2C[C@H](OCP(=O)(O)O)[C@@H](O)C2)c(=O)[nH]1 | 33.9 µM
16 | CC(C)OC(=O)[C@H](C)NP(=O)(CO[C@H]1C[C@@H](n2cnc3c(=O)[nH]c(N)nc32)C[C@@H]1O)N[C@@H](C)C(=O)OC(C)C | 85.5 µM
17 | Nc1nc2c(ncn2[C@@H]2C[C@H](OCP(=O)(O)O)C[C@H]2O)c(=O)[nH]1 | 57.9 µM
18 | Nc1nc2c(ncn2COCCO)c(=O)[nH]1 [ACYCLOVIR] | 0.29 µM
19 | O=c1[nH]c(=O)n([C@H]2C[C@H](O)[C@@H](CO)O2)cc1/C=C/Br [BRIVUDINE] | > 30 µM
20 | CC(C)OC(=O)[C@H](C)NP(=O)(CO[C@@H]1C[C@@H](O)[C@H](n2cnc3c(=O)[nH]c(N)nc32)C1)N[C@@H](C)C(=O)OC(C)C | > 175 µM
21 | Cc1cn([C@@H]2C[C@H](OCP(=O)(O)O)[C@@H](O)C2)c(=O)[nH]c1=O | 92.3 µM
22 | Nc1ncnc2c1ncn2[C@@H]1C[C@H](OCP(=O)(O)O)C[C@H]1O | 132 µM
23 | Nc1ncnc2c1ncn2[C@@H]1C[C@H](OCP(=O)(O)O)[C@@H](O)C1 | > 303 µM
24 | Nc1ccn(C[C@@H](CO)OCP(=O)(O)O)c(=O)n1 [CIDOFOVIR] | 2.27 µM
25 | Nc1nc2c(ncn2COC(CO)CO)c(=O)[nH]1 [GANCICLOVIR] | 0.019 µM
26 | Nc1ccn([C@@H]2C[C@H](OCP(=O)(O)O)C[C@H]2O)c(=O)n1 | > 327 µM
27 | Nc1ccn([C@@H]2C[C@H](OCP(=O)(O)O)[C@@H](O)C2)c(=O)n1 | > 327 µM
28 | Cc1cn([C@@H]2C[C@H](OCP(=O)(O)O)C[C@H]2O)c(=O)[nH]c1=O | > 247 µM

System: Human alphaherpesvirus 3
Test: Antiviral activity against thymidine kinase deficient Varicella-Zoster virus 07-1 infected in HEL cells assessed as inhibition of plaque formation measured after 5 days post infection
Assay type: functional, organism-based
Conditions: Human alphaherpesvirus 3, 07-1, HEL, 120 h
Outline: (§1)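 Confluent HEL fibroblast monolayers in 96-well plates were inoculated with 20 PFU of VZV (Oka or TK– strain 07-1). After 2 h adsorption, the inoculum was removed and cultures were incubated with varying compound concentrations. Plaque formation was recorded at 5 days post-infection.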

Row | Compound | EC50
29 | Nc1nc2c(ncn2[C@@H]2C[C@H](OCP(=O)(O)O)[C@@H](O)C2)c(=O)[nH]1 | 8.38 µM
30 | CC(C)OC(=O)[C@H](C)NP(=O)(CO[C@H]1C[C@@H](n2cnc3c(=O)[nH]c(N)nc32)C[C@@H]1O)N[C@@H](C)C(=O)OC(C)C | 29.8 µM
31 | Nc1nc2c(ncn2[C@@H]2C[C@H](OCP(=O)(O)O)C[C@H]2O)c(=O)[nH]1 | 8.83 µM
32 | Nc1nc2c(ncn2COCCO)c(=O)[nH]1 [ACYCLOVIR] | 14.1 µM
33 | O=c1[nH]c(=O)n([C@H]2C[C@H](O)[C@@H](CO)O2)cc1/C=C/Br [BRIVUDINE] | 3.39 µM
34 | CC(C)OC(=O)[C@H](C)NP(=O)(CO[C@@H]1C[C@@H](O)[C@H](n2cnc3c(=O)[nH]c(N)nc32)C1)N[C@@H](C)C(=O)OC(C)C | > 175 µM
35 | Cc1cn([C@@H]2C[C@H](OCP(=O)(O)O)[C@@H](O)C2)c(=O)[nH]c1=O | 5.73 µM
36 | Nc1ncnc2c1ncn2[C@@H]1C[C@H](OCP(=O)(O)O)C[C@H]1O | > 303 µM
37 | Nc1ncnc2c1ncn2[C@@H]1C[C@H](OCP(=O)(O)O)[C@@H](O)C1 | 79 µM
38 | Nc1ccn([C@@H]2C[C@H](OCP(=O)(O)O)C[C@H]2O)c(=O)n1 | > 327 µM
39 | Nc1ccn([C@@H]2C[C@H](OCP(=O)(O)O)[C@@H](O)C2)c(=O)n1 | > 327 µM
40 | Cc1cn([C@@H]2C[C@H](OCP(=O)(O)O)C[C@H]2O)c(=O)[nH]c1=O | > 247 µM

System: Human alphaherpesvirus 1
Test: Antiviral activity against thymidine kinase-deficient ACV-resistant Herpes simplex virus 1 KOS infected in HEL cells assessed as […] measured after 2 to 3 days post infection
Assay type: functional, organism-based
Conditions: Human alphaherpesvirus 1, KOS
Outline: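 Confluent HEL fibroblast monolayers in 96-well plates were inoculated with 100 CCID50 of HSV-1 (KOS or TK-deficient ACV-resistant KOS). After 2 h adsorption, the inoculum was removed and cells were incubated with varying compound concentrations. Virus-induced cytopathicity was recorded at 2-3 days post-infection.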

Row | Compound | EC50
41 | Nc1nc2c(ncn2[C@@H]2C[C@H](OCP(=O)(O)O)[C@@H](O)C2)c(=O)[nH]1 | 14.1 µM
42 | CC(C)OC(=O)[C@H](C)NP(=O)(CO[C@H]1C[C@@H](n2cnc3c(=O)[nH]c(N)nc32)C[C@@H]1O)N[C@@H](C)C(=O)OC(C)C | 35 µM
43 | Nc1nc2c(ncn2[C@@H]2C[C@H](OCP(=O)(O)O)C[C@H]2O)c(=O)[nH]1 | 99 µM
44 | Nc1nc2c(ncn2COCCO)c(=O)[nH]1 [ACYCLOVIR] | > 88 µM
45 | O=c1[nH]c(=O)n([C@H]2C[C@H](O)[C@@H](CO)O2)cc1/C=C/Br [BRIVUDINE] | > 30 µM
46 | CC(C)OC(=O)[C@H](C)NP(=O)(CO[C@@H]1C[C@@H](O)[C@H](n2cnc3c(=O)[nH]c(N)nc32)C1)N[C@@H](C)C(=O)OC(C)C | > 175 µM
47 | Cc1cn([C@@H]2C[C@H](OCP(=O)(O)O)[C@@H](O)C2)c(=O)[nH]c1=O | 9.89 µM
48 | Nc1ncnc2c1ncn2[C@@H]1C[C@H](OCP(=O)(O)O)C[C@H]1O | 161 µM
49 | Nc1ncnc2c1ncn2[C@@H]1C[C@H](OCP(=O)(O)O)[C@@H](O)C1 | > 303 µM
50 | Nc1nc2c(ncn2COC(CO)CO)c(=O)[nH]1 [GANCICLOVIR] | 3.91 µM
51 | Nc1ccn([C@@H]2C[C@H](OCP(=O)(O)O)C[C@H]2O)c(=O)n1 | > 327 µM
52 | Nc1ccn([C@@H]2C[C@H](OCP(=O)(O)O)[C@@H](O)C2)c(=O)n1 | > 327 µM
53 | Cc1cn([C@@H]2C[C@H](OCP(=O)(O)O)C[C@H]2O)c(=O)[nH]c1=O | > 247 µM

System: Human alphaherpesvirus 3
Test: Antiviral activity against thymidine kinase expressing Varicella-Zoster virus Oka infected in HEL cells assessed as inhibition of plaque formation measured after 5 days post infection
Assay type: functional, organism-based
Conditions: Human alphaherpesvirus 3, strain Oka vaccine, 120 h
Outline: as §1

Row | Compound | EC50
54 | Nc1nc2c(ncn2[C@@H]2C[C@H](OCP(=O)(O)O)[C@@H](O)C2)c(=O)[nH]1 | 17.1 µM
55 | CC(C)OC(=O)[C@H](C)NP(=O)(CO[C@H]1C[C@@H](n2cnc3c(=O)[nH]c(N)nc32)C[C@@H]1O)N[C@@H](C)C(=O)OC(C)C | 35 µM
56 | Nc1nc2c(ncn2[C@@H]2C[C@H](OCP(=O)(O)O)C[C@H]2O)c(=O)[nH]1 | 5.35 µM
57 | Nc1nc2c(ncn2COCCO)c(=O)[nH]1 [ACYCLOVIR] | 3.37 µM
58 | O=c1[nH]c(=O)n([C@H]2C[C@H](O)[C@@H](CO)O2)cc1/C=C/Br [BRIVUDINE] | 0.021 µM
59 | CC(C)OC(=O)[C@H](C)NP(=O)(CO[C@@H]1C[C@@H](O)[C@H](n2cnc3c(=O)[nH]c(N)nc32)C1)N[C@@H](C)C(=O)OC(C)C | 66.6 µM
60 | Cc1cn([C@@H]2C[C@H](OCP(=O)(O)O)[C@@H](O)C2)c(=O)[nH]c1=O | 23.1 µM
61 | Nc1ncnc2c1ncn2[C@@H]1C[C@H](OCP(=O)(O)O)C[C@H]1O | > 303 µM
62 | Nc1ncnc2c1ncn2[C@@H]1C[C@H](OCP(=O)(O)O)[C@@H](O)C1 | 258 µM
63 | Nc1ccn([C@@H]2C[C@H](OCP(=O)(O)O)C[C@H]2O)c(=O)n1 | > 327 µM
64 | Nc1ccn([C@@H]2C[C@H](OCP(=O)(O)O)[C@@H](O)C2)c(=O)n1 | > 327 µM
65 | Cc1cn([C@@H]2C[C@H](OCP(=O)(O)O)C[C@H]2O)c(=O)[nH]c1=O | > 247 µM

System: not listed separately
Test: Cytostatic activity against HEL cells after 3 days by Coulter counting method
Assay type: cell-based
Conditions: human
Outline: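 HEL cells were seeded at 5 x 10^3 cells/well and left to proliferate for 24 h. Medium with graded compound concentrations was then added, followed by 3 days at 37 °C. Cells were counted with a Coulter counter. CC50, the concentration halving proliferation relative to untreated controls, was read from plots of cell number (% of control) versus concentration.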

Row | Compound | CC50 at 72 h
66 | Nc1nc2c(ncn2[C@@H]2C[C@H](OCP(=O)(O)O)[C@@H](O)C2)c(=O)[nH]1 | > 289 µM
67 | CC(C)OC(=O)[C@H](C)NP(=O)(CO[C@H]1C[C@@H](n2cnc3c(=O)[nH]c(N)nc32)C[C@@H]1O)N[C@@H](C)C(=O)OC(C)C | > 175 µM
68 | Nc1nc2c(ncn2[C@@H]2C[C@H](OCP(=O)(O)O)C[C@H]2O)c(=O)[nH]1 | > 289 µM
69 | Nc1nc2c(ncn2COCCO)c(=O)[nH]1 [ACYCLOVIR] | > 444 µM
70 | O=c1[nH]c(=O)n([C@H]2C[C@H](O)[C@@H](CO)O2)cc1/C=C/Br [BRIVUDINE] | > 300 µM
71 | CC(C)OC(=O)[C@H](C)NP(=O)(CO[C@@H]1C[C@@H](O)[C@H](n2cnc3c(=O)[nH]c(N)nc32)C1)N[C@@H](C)C(=O)OC(C)C | > 175 µM
72 | Cc1cn([C@@H]2C[C@H](OCP(=O)(O)O)[C@@H](O)C2)c(=O)[nH]c1=O | 69.4 µM
73 | Nc1ccn(C[C@@H](CO)OCP(=O)(O)O)c(=O)n1 [CIDOFOVIR] | > 358 µM
74 | Nc1nc2c(ncn2COC(CO)CO)c(=O)[nH]1 [GANCICLOVIR] | > 391 µM
